The target of experiment [1] is Protein farnesyltransferase subunit beta (Homo sapiens) (UniProt P49356). Put plainly: Activity at FTase assessed as formation of farnesylated peptide after 60 mins by HPLC. The method in brief: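 Peptide (3 μM) with 9 μM FPP and recombinant mammalian FTase (0.05 μM), incubated 60 min. HPLC scored conversion to farnesylated peptide: complete; nearly complete; 25% to 50%; less than 25%; no product.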

For experiment [2] the target is unchanged. Put plainly: Substrate activity for FTase assessed as increase in fluorescence by spectrofluorimetry in presence of farnesyl diphosphate relative to DnGCVLS. The arrangement: concentration or dose not given beside the values.
Experiment [3] shares this target. Put plainly: Ratio of kcat to km for FTase in presence of farnesyl diphosphate. The essentials:
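Steady-state kinetics at saturating FPP (10 μM), 0.2-10 μM dansyl peptide, 20-100 nM FTase (at least 5-fold below peptide). Buffer: 50 mM HEPPSO pH 7.8, 5 mM TCEP, 5 mM MgCl2, 25 °C. Peptide preincubated 20 min in buffer, then FTase and FPP added. Fluorescence (ex 340, em 520 nm) followed over time and converted to kcat/KM.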

Activity calls are given as the source filed them. No cut-off for these calls is given here. Peptide text beside a SMILES is read from it. * marks the point of attachment. Dansyl = CN(C)c1cccc2c(S(=O)(=O)*)cccc12

Chain of Protein farnesyltransferase subunit beta (Homo sapiens) (P49356 whole entry): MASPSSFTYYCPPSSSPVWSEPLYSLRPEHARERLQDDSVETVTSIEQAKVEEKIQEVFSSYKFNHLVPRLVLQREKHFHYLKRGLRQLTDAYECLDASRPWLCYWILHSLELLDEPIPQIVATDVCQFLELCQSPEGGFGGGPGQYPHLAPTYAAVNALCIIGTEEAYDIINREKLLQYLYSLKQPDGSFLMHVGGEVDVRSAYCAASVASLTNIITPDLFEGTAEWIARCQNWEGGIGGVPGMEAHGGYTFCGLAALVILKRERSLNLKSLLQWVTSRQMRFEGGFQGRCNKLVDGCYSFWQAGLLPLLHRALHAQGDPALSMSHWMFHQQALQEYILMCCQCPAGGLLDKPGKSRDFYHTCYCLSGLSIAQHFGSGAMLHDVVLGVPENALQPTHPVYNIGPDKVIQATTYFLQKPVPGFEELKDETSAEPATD

With `CC[C@H](C)[C@H](NC(=O)[C@H](CC(C)C)NC(=O)[C@H](CS)NC(=O)CNS(=O)(=O)c1cccc2c(N(C)C)cccc12)C(=O)N[C@@H](CC(C)C)C(=O)O` (Dansyl-GCLIL-OH), the result in experiment [1] was Active. For the same compound, the Activity in experiment [2] is less than 5%.
The matching figures for `CC(C)C[C@H](NC(=O)[C@@H](NC(=O)[C@H](CO)NC(=O)[C@H](CS)NC(=O)CNS(=O)(=O)c1cccc2c(N(C)C)cccc12)[C@@H](C)O)C(=O)O` (Dansyl-GCSTL-OH): “inactive” and 0%.
Consider `CC(C)C[C@H](NC(=O)[C@H](CS)NC(=O)CNC(=O)[C@H](CS)NC(=O)CNS(=O)(=O)c1cccc2c(N(C)C)cccc12)C(=O)O` (Dansyl-GCGCL-OH), for which, in experiment [1], the result was inactive. For the same compound, the Activity in experiment [2] was found to be 0%.
`CC(C)C[C@H](NC(=O)[C@H](CC(N)=O)NC(=O)[C@H](CCC(N)=O)NC(=O)[C@H](CS)NC(=O)CNS(=O)(=O)c1cccc2c(N(C)C)cccc12)C(=O)O` (Dansyl-GCQNL-OH): in experiment [1], the outcome was inactive. In addition, the Activity in experiment [2] was 0%.
The matching figures for `CSCC[C@H](NC(=O)[C@H](CS)NC(=O)CNS(=O)(=O)c1cccc2c(N(C)C)cccc12)C(=O)N[C@@H](CCC(=O)O)C(=O)N[C@@H](CC(C)C)C(=O)O` (Dansyl-GCMEL-OH): “inactive” and 0%.
In the case of `CC(C)C[C@H](NC(=O)[C@H](CC(C)C)NC(=O)[C@H](C)NC(=O)[C@H](CS)NC(=O)CNS(=O)(=O)c1cccc2c(N(C)C)cccc12)C(=O)O` (Dansyl-GCALL-OH), the Activity in experiment [2] was less than 5%.
`CC(C)C[C@H](NC(=O)[C@H](Cc1ccc(O)cc1)NC(=O)[C@H](C)NC(=O)[C@H](CS)NC(=O)CNS(=O)(=O)c1cccc2c(N(C)C)cccc12)C(=O)O` (Dansyl-GCAYL-OH): the result in experiment [1] was inactive. Also, the Activity in experiment [2] came to 0%.
As to `CC[C@H](C)[C@H](NC(=O)[C@@H]1CCCN1C(=O)[C@H](CS)NC(=O)CNS(=O)(=O)c1cccc2c(N(C)C)cccc12)C(=O)N[C@@H](CC(C)C)C(=O)O` (Dansyl-GCPIL-OH), the Activity in experiment [2] is less than 5%.
In the case of `CC(C)C[C@H](NC(=O)[C@@H](NC(=O)[C@H](CCCCN)NC(=O)[C@H](CS)NC(=O)CNS(=O)(=O)c1cccc2c(N(C)C)cccc12)C(C)C)C(=O)O` (Dansyl-GCKVL-OH), the Activity in experiment [2] was less than 5%.
As to `CC(C)C[C@H](NC(=O)[C@@H](NC(=O)[C@H](CC(C)C)NC(=O)[C@H](CS)NC(=O)CNS(=O)(=O)c1cccc2c(N(C)C)cccc12)C(C)C)C(=O)O` (Dansyl-GCLVL-OH), in experiment [2], the Activity was less than 5%.
As to `CC(C)C[C@H](NC(=O)[C@@H]1CCCN1C(=O)[C@H](CC(N)=O)NC(=O)[C@H](CS)NC(=O)CNS(=O)(=O)c1cccc2c(N(C)C)cccc12)C(=O)O` (Dansyl-GCNPL-OH), the result in experiment [1] was inactive. In experiment [2], the Activity came to 0%.
`CC(C)C[C@H](NC(=O)[C@H](CC(C)C)NC(=O)[C@@H](NC(=O)[C@H](CS)NC(=O)CNS(=O)(=O)c1cccc2c(N(C)C)cccc12)[C@@H](C)O)C(=O)O` (Dansyl-GCTLL-OH): the Activity in experiment [2] was found to be 0%.
Turning to `CC(C)C[C@H](NC(=O)[C@H](CC(C)C)NC(=O)[C@H](CCC(N)=O)NC(=O)[C@H](CS)NC(=O)CNS(=O)(=O)c1cccc2c(N(C)C)cccc12)C(=O)O` (Dansyl-GCQLL-OH), the Activity in experiment [1] is less than 25%; in experiment [2], 0%.
Regarding `CC(C)C[C@H](NC(=O)[C@H](CCC(N)=O)NC(=O)[C@H](CC(C)C)NC(=O)[C@H](CS)NC(=O)CNS(=O)(=O)c1cccc2c(N(C)C)cccc12)C(=O)O` (Dansyl-GCLQL-OH), the Activity is less than 25% in experiment [1] and 0% in experiment [2].
The matching figures for `CC(C)C[C@H](NC(=O)[C@@H]1CCCN1C(=O)[C@H](Cc1cnc[nH]1)NC(=O)[C@H](CS)NC(=O)CNS(=O)(=O)c1cccc2c(N(C)C)cccc12)C(=O)O` (Dansyl-GCHPL-OH): “inactive” and 0%.
Turning to `CC(C)C[C@H](NC(=O)[C@@H](NC(=O)[C@H](CS)NC(=O)[C@H](CS)NC(=O)CNS(=O)(=O)c1cccc2c(N(C)C)cccc12)C(C)C)C(=O)O` (Dansyl-GCCVL-OH), the outcome in experiment [1] was Active. Besides, in experiment [3], the Ratio was 7 mM⁻¹ s⁻¹. Besides, the Activity in experiment [2] worked out at 11%.
Turning to `CC(C)C[C@H](NC(=O)[C@H](CCC(N)=O)NC(=O)CNC(=O)[C@H](CS)NC(=O)CNS(=O)(=O)c1cccc2c(N(C)C)cccc12)C(=O)O` (Dansyl-GCGQL-OH), in experiment [1], the outcome was inactive. In addition, the Activity in experiment [2] is 0%.
Regarding `CC(C)C[C@H](NC(=O)[C@H](CC(C)C)NC(=O)[C@@H](NC(=O)[C@H](CS)NC(=O)CNS(=O)(=O)c1cccc2c(N(C)C)cccc12)C(C)C)C(=O)O` (Dansyl-GCVLL-OH), in experiment [2], the Activity was less than 5%.
As to `CC[C@H](C)[C@H](NC(=O)[C@H](CO)NC(=O)[C@H](CS)NC(=O)CNS(=O)(=O)c1cccc2c(N(C)C)cccc12)C(=O)N[C@@H](CC(C)C)C(=O)O` (Dansyl-GCSIL-OH), in experiment [1], the outcome was Active. Further, the Ratio in experiment [3] stood at 5 mM⁻¹ s⁻¹. For the same compound, the Activity in experiment [2] came out at 18%.
The matching figures for `CC[C@H](C)[C@H](NC(=O)[C@H](C)NC(=O)[C@H](CS)NC(=O)CNS(=O)(=O)c1cccc2c(N(C)C)cccc12)C(=O)N[C@@H](CC(C)C)C(=O)O` (Dansyl-GCAIL-OH): “Active”, 27 mM⁻¹ s⁻¹ and 71%.
On to `CC(C)C[C@H](NC(=O)[C@H](C)NC(=O)[C@H](Cc1cnc[nH]1)NC(=O)[C@H](CS)NC(=O)CNS(=O)(=O)c1cccc2c(N(C)C)cccc12)C(=O)O` (Dansyl-GCHAL-OH), for which, in experiment [1], the outcome was inactive. The Activity in experiment [2] came to 0%.
For `CC(C)C[C@H](NC(=O)[C@H](C)NC(=O)[C@@H](NC(=O)[C@H](CS)NC(=O)CNS(=O)(=O)c1cccc2c(N(C)C)cccc12)[C@@H](C)O)C(=O)O` (Dansyl-GCTAL-OH), the result in experiment [1] was inactive. In addition, the Activity in experiment [2] is 0%.
Take `CC(C)C[C@H](NC(=O)[C@H](CC(C)C)NC(=O)[C@H](CCCNC(=N)N)NC(=O)[C@H](CS)NC(=O)CNS(=O)(=O)c1cccc2c(N(C)C)cccc12)C(=O)O` (Dansyl-GCRLL-OH): the Activity in experiment [2] is less than 5%.
On to `CC(C)C[C@H](NC(=O)[C@H](CC(C)C)NC(=O)[C@H](CS)NC(=O)[C@H](CS)NC(=O)CNS(=O)(=O)c1cccc2c(N(C)C)cccc12)C(=O)O` (Dansyl-GCCLL-OH), for which, in experiment [2], the Activity is less than 5%.
On to `CC[C@H](C)[C@H](NC(=O)[C@H](CS)NC(=O)[C@H](CS)NC(=O)CNS(=O)(=O)c1cccc2c(N(C)C)cccc12)C(=O)N[C@@H](CC(C)C)C(=O)O` (Dansyl-GCCIL-OH), for which the result in experiment [1] was Active. The Ratio in experiment [3] came to 23 mM⁻¹ s⁻¹. The Activity in experiment [2] was 61%.
Turning to `CC(C)C[C@H](NC(=O)[C@H](CCC(N)=O)NC(=O)[C@H](CO)NC(=O)[C@H](CS)NC(=O)CNS(=O)(=O)c1cccc2c(N(C)C)cccc12)C(=O)O` (Dansyl-GCSQL-OH), in experiment [1], the outcome was inactive. For the same compound, in experiment [2], the Activity was 0%.
For `CC(C)C[C@H](NC(=O)[C@H](Cc1ccccc1)NC(=O)[C@H](CO)NC(=O)[C@H](CS)NC(=O)CNS(=O)(=O)c1cccc2c(N(C)C)cccc12)C(=O)O` (Dansyl-GCSFL-OH) the same measures were “inactive” and 0%.
As for `CC(C)C[C@H](NC(=O)[C@H](CC(C)C)NC(=O)[C@H](CO)NC(=O)[C@H](CS)NC(=O)CNS(=O)(=O)c1cccc2c(N(C)C)cccc12)C(=O)O` (Dansyl-GCSLL-OH), the values for the Activity in experiment [1] and in experiment [2] were less than 25% and 0%, respectively.
As for `CC[C@H](C)[C@H](NC(=O)[C@H](CS)NC(=O)CNS(=O)(=O)c1cccc2c(N(C)C)cccc12)C(=O)N[C@@H](CC(C)C)C(=O)N[C@@H](CC(C)C)C(=O)O` (Dansyl-GCILL-OH), the result in experiment [1] was Active. Also, the Ratio in experiment [3] came out at 8 mM⁻¹ s⁻¹. Moreover, the Activity in experiment [2] was found to be 15%.
Regarding `CC(C)C[C@H](NC(=O)CNC(=O)[C@@H](NC(=O)[C@H](CS)NC(=O)CNS(=O)(=O)c1cccc2c(N(C)C)cccc12)C(C)C)C(=O)O` (Dansyl-GCVGL-OH), the result in experiment [1] was inactive. Besides, in experiment [2], the Activity is 0%.
Regarding `CC(C)C[C@H](NC(=O)[C@H](CCCCN)NC(=O)[C@H](CCC(=O)O)NC(=O)[C@H](CS)NC(=O)CNS(=O)(=O)c1cccc2c(N(C)C)cccc12)C(=O)O` (Dansyl-GCEKL-OH), the result in experiment [1] was inactive. Besides, the Activity in experiment [2] came to 0%.
Take `CC(C)C[C@H](NC(=O)CNC(=O)CNC(=O)[C@H](CS)NC(=O)CNS(=O)(=O)c1cccc2c(N(C)C)cccc12)C(=O)O` (Dansyl-GCGGL-OH): in experiment [1], the outcome was inactive. Besides, the Activity in experiment [2] turned out to be 0%.
The matching figures for `CC(C)C[C@H](NC(=O)[C@H](CO)NC(=O)[C@H](CS)NC(=O)[C@H](CS)NC(=O)CNS(=O)(=O)c1cccc2c(N(C)C)cccc12)C(=O)O` (Dansyl-GCCSL-OH): “inactive” and 0%.
Regarding `CC(C)C[C@H](NC(=O)[C@H](CC(C)C)NC(=O)[C@H](CC(C)C)NC(=O)[C@H](CS)NC(=O)CNS(=O)(=O)c1cccc2c(N(C)C)cccc12)C(=O)O` (Dansyl-GCLLL-OH), in experiment [2], the Activity is less than 5%.
Regarding `CC(C)C[C@H](NC(=O)[C@@H](NC(=O)[C@H](CO)NC(=O)[C@H](CS)NC(=O)CNS(=O)(=O)c1cccc2c(N(C)C)cccc12)C(C)C)C(=O)O` (Dansyl-GCSVL-OH), the Activity in experiment [2] came out at 0%.
Take `CC(C)C[C@H](NC(=O)CNC(=O)[C@H](CC(C)C)NC(=O)[C@H](CS)NC(=O)CNS(=O)(=O)c1cccc2c(N(C)C)cccc12)C(=O)O` (Dansyl-GCLGL-OH): the outcome in experiment [1] was inactive. Also, the Activity in experiment [2] was 0%.
